In brackets after ≈: the same amount, converted by molar mass.
What was measured:
HL-60 = assay: Cytotoxicity against human HL60 cells after 72 hrs by MTT assay; type: functional, cell-based; conditions: HL-60, 72 h
How it was run: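 HL-60 cells kept in RPMI 1640 with 10% heat-inactivated FBS, penicillin and streptomycin, 5% CO₂, 37 °C. Seeded at 4 × 10⁴ cells/mL, 196 µL per well, pre-incubated 24 h. Sample added in EtOH-H₂O (1:1) to final 0.1-10 µg/mL, solvent-only controls. Exposure 72 h. Triplicate. IC₅₀ = 50% drop in viable cells.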

[1] = Cytotoxicity against HGF by MTT assay; type: cell-based; conditions: Homo sapiens
How it was run: (§1)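 HSC-2 grown in DMEM with 10% heat-inactivated FBS. HGF taken from a healthy person's gingival biopsy, explant-cultured, used at passages 5-7. Cells trypsinized, seeded at 6 × 10³ per well, grown 24 h. Washed with PBS, then compound for 24 h. Washed, 0.2 mg/mL MTT in DMEM/10% FBS for 4 h. Lysed in DMSO, A540 measured.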

HSC-2 = assay: Cytotoxicity against human HSC2 cells by MTT assay; type: functional, cell-based; how it was run: as §1

COc1cc(CC[C@@H](O)C[C@H](O)CCc2ccc(O)cc2)ccc1O
IC50 (HL-60): > 10 µg/mL

COc1ccc(CC[C@@H](O)C[C@H](O)CCc2ccc(OC)cc2)cc1
IC50 (HL-60): 6.4 µg/mL (≈ 18.6 µM) | IC50 [1]: 173 µg/mL (≈ 502 µM) | IC50 (HSC-2): 23 µg/mL (≈ 66.8 µM)

Oc1ccc(CC[C@@H](O)C[C@H](O)CCc2ccc(O)c(O)c2)cc1O
IC50 (HL-60): 1.8 µg/mL (≈ 5.17 µM) | IC50 [1]: > 250 µg/mL | IC50 (HSC-2): 54 µg/mL (≈ 155 µM)

OC[C@H]1O[C@@H](O[C@H](CCc2ccc(O)c(O)c2)C[C@H](O)CCc2ccc(O)cc2)[C@H](O)[C@@H](O)[C@@H]1O
IC50 (HL-60): 6.2 µg/mL (≈ 12.5 µM) | IC50 [1]: 220 µg/mL (≈ 445 µM) | IC50 (HSC-2): 158 µg/mL (≈ 319 µM)

Oc1ccc(CC[C@@H](O)C[C@H](O)CCc2ccc(O)cc2)cc1 [(+)-HANNOKINOL]
IC50 (HL-60): > 10 µg/mL | IC50 [1]: 177 µg/mL (≈ 559 µM) | IC50 (HSC-2): 231 µg/mL (≈ 730 µM)

Oc1ccc(CC[C@@H](O)C[C@H](O)CCc2ccc(O)c(O)c2)cc1
IC50 (HL-60): 2.1 µg/mL (≈ 6.32 µM) | IC50 [1]: 162 µg/mL (≈ 487 µM) | IC50 (HSC-2): 54 µg/mL (≈ 162 µM)

COc1cc(CC[C@@H](O)C[C@H](O)CCc2ccc(O)c(O)c2)ccc1O
IC50 (HL-60): 4.1 µg/mL (≈ 11.3 µM)

COc1cc(CC[C@H](C[C@H](O)CCc2ccc(O)cc2)O[C@@H]2O[C@H](CO)[C@@H](O)[C@H](O)[C@H]2O)ccc1O
IC50 (HL-60): > 10 µg/mL | IC50 [1]: > 250 µg/mL | IC50 (HSC-2): 160 µg/mL (≈ 315 µM)

OC[C@H]1O[C@@H](O[C@H](CCc2ccc(O)c(O)c2)C[C@H](O)CCc2ccc(O)c(O)c2)[C@H](O)[C@@H](O)[C@@H]1O
IC50 (HL-60): 3 µg/mL (≈ 5.88 µM) | IC50 [1]: 189 µg/mL (≈ 370 µM) | IC50 (HSC-2): 92 µg/mL (≈ 180 µM)

OC[C@H]1O[C@@H](O[C@H](CCc2ccc(O)cc2)C[C@H](O)CCc2ccc(O)cc2)[C@H](O)[C@@H](O)[C@@H]1O
IC50 (HL-60): > 10 µg/mL | IC50 [1]: 213 µg/mL (≈ 445 µM) | IC50 (HSC-2): 157 µg/mL (≈ 328 µM)

OC[C@H]1O[C@@H](O[C@H](CCc2ccc(O)cc2)C[C@H](O)CCc2ccc(O)c(O)c2)[C@H](O)[C@@H](O)[C@@H]1O
IC50 (HL-60): 5.5 µg/mL (≈ 11.1 µM) | IC50 [1]: > 250 µg/mL | IC50 (HSC-2): 155 µg/mL (≈ 313 µM)

COc1ccc(CC[C@@H](O)C[C@H](O)CCc2ccc(OC)c(OC)c2)cc1
IC50 (HL-60): 5.5 µg/mL (≈ 14.7 µM) | IC50 [1]: 176 µg/mL (≈ 470 µM) | IC50 (HSC-2): 3.9 µg/mL (≈ 10.4 µM)

COc1cc(CC[C@H](C[C@H](O)CCc2ccc(O)c(O)c2)O[C@@H]2O[C@H](CO)[C@@H](O)[C@H](O)[C@H]2O)ccc1O
IC50 (HL-60): 4.5 µg/mL (≈ 8.58 µM) | IC50 [1]: > 250 µg/mL | IC50 (HSC-2): 209 µg/mL (≈ 398 µM)

COc1cc(CC[C@@H](O)C[C@@H](CCc2ccc(O)c(OC)c2)O[C@@H]2O[C@H](CO)[C@@H](O)[C@H](O)[C@H]2O)ccc1O
IC50 (HL-60): > 10 µg/mL | IC50 [1]: > 250 µg/mL | IC50 (HSC-2): 198 µg/mL (≈ 368 µM)

COc1ccc(CC[C@@H](O)C[C@H](O)CCc2ccc(OC)c(OC)c2)cc1OC
IC50 (HL-60): 4.9 µg/mL (≈ 12.1 µM) | IC50 [1]: 174 µg/mL (≈ 430 µM) | IC50 (HSC-2): 6.6 µg/mL (≈ 16.3 µM)

COc1cc([C@@H]2c3cc4c(cc3[C@@H](O[C@@H]3O[C@@H]5CO[C@@H](C)O[C@H]5[C@H](O)[C@H]3O)[C@H]3COC(=O)[C@H]23)OCO4)cc(OC)c1O [ETOPOSIDE]
IC50 (HL-60): 0.2 µg/mL (≈ 0.34 µM) | IC50 [1]: > 200 µg/mL

COc1cc(CC[C@@H](O)C[C@H](O)CCc2ccc(O)c(OC)c2)ccc1O
IC50 (HL-60): > 10 µg/mL
